From PubChem BioAssay AID492976 (The Scripps Research Institute Molecular Screening Center, 2010) come the findings set out here.

Each structure is given as a SMILES string. Calls of active or inactive are those of the source.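 The calls were made as follows: active = inhibition of 35% or more of the parasite aminopeptidase activity in malaria cell lysate; inactive = inhibition below 35%.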

For orientation: inhibition means how much of the control response was suppressed.

Chain of Aminopeptidase N (Plasmodium falciparum (isolate 3D7)) (O96935 whole entry, looked up): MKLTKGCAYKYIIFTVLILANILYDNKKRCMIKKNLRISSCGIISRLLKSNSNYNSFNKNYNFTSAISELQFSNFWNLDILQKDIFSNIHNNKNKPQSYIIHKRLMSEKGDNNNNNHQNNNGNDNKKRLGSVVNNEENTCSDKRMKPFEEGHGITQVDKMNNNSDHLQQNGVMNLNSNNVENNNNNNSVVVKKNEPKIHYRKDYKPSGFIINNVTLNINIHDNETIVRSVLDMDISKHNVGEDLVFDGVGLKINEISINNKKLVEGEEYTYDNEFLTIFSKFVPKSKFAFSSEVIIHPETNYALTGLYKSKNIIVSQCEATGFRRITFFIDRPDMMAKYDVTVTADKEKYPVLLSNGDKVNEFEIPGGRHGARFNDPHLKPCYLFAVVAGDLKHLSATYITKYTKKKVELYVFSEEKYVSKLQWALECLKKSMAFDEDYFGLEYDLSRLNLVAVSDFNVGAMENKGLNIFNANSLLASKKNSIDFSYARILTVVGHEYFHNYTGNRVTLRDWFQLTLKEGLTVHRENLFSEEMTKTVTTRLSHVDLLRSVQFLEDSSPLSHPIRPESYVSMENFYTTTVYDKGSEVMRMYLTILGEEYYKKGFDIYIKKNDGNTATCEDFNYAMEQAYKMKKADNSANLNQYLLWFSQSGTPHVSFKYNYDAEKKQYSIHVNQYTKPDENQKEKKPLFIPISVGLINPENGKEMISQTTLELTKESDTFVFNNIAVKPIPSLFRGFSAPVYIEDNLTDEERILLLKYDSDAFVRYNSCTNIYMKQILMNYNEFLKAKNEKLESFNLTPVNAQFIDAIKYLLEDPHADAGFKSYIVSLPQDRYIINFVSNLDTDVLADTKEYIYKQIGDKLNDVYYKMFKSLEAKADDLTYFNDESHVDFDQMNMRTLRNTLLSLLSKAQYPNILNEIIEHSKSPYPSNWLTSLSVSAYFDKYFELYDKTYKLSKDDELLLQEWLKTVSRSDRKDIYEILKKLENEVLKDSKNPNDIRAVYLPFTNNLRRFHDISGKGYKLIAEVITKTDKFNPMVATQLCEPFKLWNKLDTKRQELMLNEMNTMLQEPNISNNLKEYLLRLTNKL

The target of the assay is Aminopeptidase N (Plasmodium falciparum (isolate 3D7)) (UniProt O96935). Briefly: PfM1AAP inhibitors in parasite lysate, late-stage follow-up, cell lysate, fluorescence, malaria cell lysate, powder samples (AID 492976). Particulars: P. falciparum lysate, H-Arg-NHMec fluorogenic substrate; at 5 µM; stronger effect = higher value. The method, boiled down:
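test system = Plasmodium falciparum parasite cell lysate as enzyme source | medium = 25 mM Tris-HCl buffer, pH 7.5 | times = 10 min preincubation, 30 min reading | technique = kinetic NHMec fluorescence, ex 370 nm, em 460 nm, 60-s intervals | measure = percent inhibition relative to uninhibited and lysate-free wells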
Take `O=C(NCc1cccc(F)c1)C1CCN(S(=O)(=O)Cc2ccccc2)CC1`: the inhibition is 35%. On to `O=C(Nn1c(C2CCC2)nc2ccccc2c1=O)c1cccs1`, for which the inhibition is 0% (inactive). The value for `O=C1N=c2ccccc2=C1c1sc(=S)n(NC(=O)c2ccccc2)c1O` was 0% (inactive); that for `COc1ccc(OC)c(/C=C2\SC(=S)N(C(C(=O)O)c3ccccc3)C2=O)c1` (stereo not drawn) was 0% (inactive); that for `O=C(O)CCC(=O)N1N=C(c2c(-c3ccccc3)c3cc(Cl)ccc3[nH]c2=O)CC1c1ccco1` (stereo not drawn) was 2% (inactive). For the molecule `COc1ccccc1-c1nc2ccccc2c(=O)n1NC(=O)c1cccs1`, the inhibition is 0% (inactive). With `O=C1N=c2ccccc2=C1c1sc(=S)n(NC(=O)c2cccc(O)c2)c1O`, the inhibition is 17% (inactive). For the molecule `O=C(O)CCC(=O)N1N=C(c2c(-c3ccccc3)c3cc(Cl)ccc3[nH]c2=O)CC1c1cccs1` (stereo not drawn), the inhibition was 3% (inactive). The same measure for `O=C(NCc1ccco1)C1CCCN(S(=O)(=O)c2cccc3nonc23)C1` (stereo not drawn): 0% (inactive); for `O=C1/C(=C/c2cccs2)SC(=S)N1NS(=O)(=O)c1ccccc1`: 0% (inactive). The value for `COc1ccc(C2CC(c3c(-c4ccccc4)c4cc(Cl)ccc4[nH]c3=O)=NN2C(=O)CCC(=O)O)cc1` (stereo not drawn) was 0% (inactive). For `CC(=O)N1N=C(c2c(O)n(C)c(=O)n(C)c2=O)CC1c1ccccc1` (stereo not drawn), the inhibition is 0% (inactive). Turning to `O=C(NCCC1=CCCCC1)C1CCN(S(=O)(=O)c2ccc(Br)s2)CC1`, the inhibition was 13% (inactive).
